Experimental data taken from ChEMBL document CHEMBL1141607, “Design, synthesis, and in vitro photodynamic activities of benzochloroporphyrin derivatives as tumor photosensitizers” (Bioorg Med Chem Lett, 2008).
Values after ≈ are worked out from the molar mass of the structure shown. Active and inactive are the calls of the source. The calls are words filed in the database; no cut-off is given here.

Legend:
Bel-7402 [1] = assay: Cytotoxicity against human BEL-7402 cells assessed as photo-induced growth inhibition after 24 hrs in dark by MTT assay; format: functional, cell-based; conditions: Bel-7402, 24 h
In short: (§1)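 Human hepatoma BEL-7402 cells were incubated with compound (0.03125–2.5 µg/mL) in the dark for 24 h at 37 °C. Cells in the light arm were then irradiated with a 670 nm laser at 10 J/cm² (56 mW/cm² for 3 min); dark-arm cells were not irradiated. Cells were then incubated for 24 h at 37 °C and survival was read by MTT in triplicate. IC50 was reported with 95% confidence limits.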

Bel-7402 [2] = assay: Cytotoxicity against human BEL-7402 cells assessed as photo-induced growth inhibition upto 2.5 ug/mL after 24 hrs in dark by MTT assay; format: functional; design: scale not given: the % may be the effect or the level left; in short: as §1
Bel-7402 [3] = assay: Induction of apoptosis in human BEL-7402 cells […] by methyl green-pyronin staining method; format: functional, cell-based

Row | Compound | IC50 (Bel-7402 [1]) [µg/mL] | Activity (Bel-7402 [2]) [%] | Activity (Bel-7402 [3])
1 | CCC1=C(C)c2cc3[nH]c(cc4nc(c(CC(=O)OC)c5[nH]c(cc1n2)c(C)c5C(=O)OC)C(CCC(=O)OC)=C4C)[C@@]1(C)C3=CC=C(C(=O)OC)[C@H]1C(=O)OC | 1.32 (≈ 1.69 µM) | >92 | –
2 | CCC1=C(C)c2cc3[nH]c(cc4nc(c5c6[nH]c(cc1n2)c(C)c6C(=O)C5C(=O)OC)C(CCC(=O)OC)=C4C)[C@@]1(C)C3=CC=C(C(=O)OC)[C@H]1C(=O)OC (some centres undefined) | 0.26 (≈ 0.348 µM) | >92 | Active
3 | CCC1=C(C)c2cc3[nH]c(cc4nc(c(C)c5[nH]c(cc1n2)c(C)c5C(=O)OC)C(CCC(=O)OC)=C4C)[C@@]1(C)C3=CC=C(C(=O)OC)[C@H]1C(=O)OC | 0.47 (≈ 0.652 µM) | >92 | –
4 | CCC1=C(C)c2cc3[nH]c(cc4nc(c(C(=O)OC)c5[nH]c(cc1n2)c(C)c5C(=O)OC)C(CCC(=O)OC)=C4C)[C@@]1(C)C3=CC=C(C(=O)OC)[C@H]1C(=O)OC | 0.27 (≈ 0.353 µM) | >92 | –
